Source: PMC12004261 (RSC Medicinal Chemistry, 2025)
“Also recorded” adds a separate entry of the source.

How the values were obtained:
synthetic α-Syn fibrils = synthetic α-Syn fibrils (Homo sapiens, UniProt P37840); assay: Saturation binding assay of [^3H]M503-1619 in α-Syn fibrils
[1] = biological target: PD brain tissue homogenates (Homo sapiens, UniProt P37840); assay: Saturation binding assay of [^3H]M503-1619 in PD brain tissue homogenates
Outline: (§1)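 Frozen brain homogenate in pH 7.0 PBS, diluted to a final 100 μg tissue per mL. Contained ~1 nM tritiated test compound plus 0.2–1000 nM unlabelled compound and 0.25% DMSO (final). Incubated 60 min at room temperature, GF/B filtration, three PBS washes, scintillation counting after standing overnight. Nondisplaceable binding set with ~1 μM unlabelled compound; bound corrected for diluted specific activity. KD from Scatchard slope, Bmax from x-intercept; at least triplicate.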

[2] = biological target: AD brain tissue homogenates; assay: Saturation binding assay of [^3H]M503-1619 in AD brain tissue homogenates; set-up: species or system human; details: AD tissue (n = 4), mean ± SD
Outline: as §1

[3] = biological target: PSP brain tissue homogenates (Homo sapiens, UniProt P10636); assay: Saturation binding assay of [^3H]M503-1619 in PSP brain tissue homogenates
Chain of PSP brain tissue homogenates (P10636 561-698 limits assumed): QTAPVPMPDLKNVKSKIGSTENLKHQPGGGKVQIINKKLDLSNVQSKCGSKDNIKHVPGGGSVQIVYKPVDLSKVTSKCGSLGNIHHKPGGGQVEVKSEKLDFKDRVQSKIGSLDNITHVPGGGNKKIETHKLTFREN
Outline: as §1

[4] = biological target: CBD brain tissue homogenates (Homo sapiens, UniProt P10636); assay: Saturation binding assay of [^3H]M503-1619 in CBD brain tissue homogenates
Chain of CBD brain tissue homogenates (P10636 561-708 limits assumed): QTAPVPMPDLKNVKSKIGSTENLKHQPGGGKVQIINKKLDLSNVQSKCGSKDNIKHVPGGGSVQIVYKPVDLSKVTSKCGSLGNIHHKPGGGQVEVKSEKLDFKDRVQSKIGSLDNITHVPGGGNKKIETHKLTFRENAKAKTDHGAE
Outline: as §1

[5] = biological target: α-Syn (Lewy bodies in PD, GCIs in MSA) (Homo sapiens, UniProt P37840); assay: Nuclear emulsion; type: binding; details: 5 nM and 15 nM, listed as [^3H]M503-1619
Outline: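 Fresh-frozen PD and MSA cryosections (16 μm) were quenched for lipofuscin with TrueBlack in 70% EtOH and immunostained for pS129 α-Syn. Sections were incubated with 5 or 15 nM tritiated test compound in 30 mM Tris–HCl pH 7.4 for 2 h at 37 °C, then given graded Tris/ethanol washes. Emulsion-dipped slides were exposed 4 days in the dark and developed. Silver grains were imaged by brightfield alongside fluorescence.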

[6] = Total-body PET imaging study; type: in vivo, rhesus macaque; details: rhesus monkey
Brain PET imaging study = type: in vivo, cynomolgus macaque; details: cynomolgus monkey
Outline: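 Male cynomolgus macaque (8.5 kg), ketamine 10–20 mg kg−1 induction, kept on 40% N2O/60% O2 with 1.0–1.5% isoflurane. After a positioning scan and a 45 min transmission scan for attenuation, ~350 MBq of the 11C-labelled test compound was given by limb-vein catheter. Two-hour dynamic scan, filtered back projection with corrections, co-registration to a monkey MRI template, whole-brain VOI. SUV normalised to body weight and injected dose.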

[7] = Radiometabolite study of venous blood plasma; type: in vivo, rhesus monkey; details: 7.5 min post-injection
Outline: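 Plasma from a 26-year-old male rhesus macaque was sampled during a PET scan after IV injection of 105 MBq of the 11C-labelled test compound. The animal was anaesthetised with ketamine/dexmedetomidine and maintained on isoflurane. Venous blood was spun 5 min at 3000g and the plasma deproteinised with acetonitrile 1:1. Reverse-phase C18 HPLC used 65% 0.1 M ammonium formate/35% acetonitrile at 1.2 mL min−1. An in-line radio-detector measured parent fraction by standard retention time.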

## COc1ccc(NC(=O)c2cnc(N3CCN(c4ccccn4)CC3)nc2N)cc1 [M503-1619, 4-Amino-N-(4-methoxyphenyl)-2-(4-(pyridin-2-yl)piperazin-1-yl)pyrimidine-5-carboxamide]
Synthetic α-Syn fibrils
  Kd: 4.4 ± 1 nM
Synthetic α-Syn fibrils; α-Syn fibrils (n = 4)
  Bmax: 1156 ± 112 nM
[1]
  Kd: 2.5 ± 0.3 nM
[1]; PD tissue (n = 4)
  Bmax: 59 ± 10 nM
[1]; α-Syn vs. tau
  Selectivity vs. tau: 10–20 fold
[2]
  Kd: 37 ± 2 nM
[3]
  Kd: 55 ± 3 nM
[3]; PSP tissue (n = 4)
  Bmax: 399 ± 24 nM
[4]
  Kd: 94 ± 13 nM
[4]; CBD tissue (n = 3)
  Bmax: 540 ± 130 nM
[5]; MSA brain tissue sections
  High-resolution autoradiography: binding to GCIs: not to GCIs present in MSA; also recorded: not on GCIs in MSA brain
[5]; PD brain tissue sections
  High-resolution autoradiography: binding to Lewy bodies: target engagement of [^3H]M503-1619 to Lewy bodies in PD brain; also recorded: accumulation of silver grains on Lewy bodies in PD
[6]
  Time of peak uptake of the whole brain: 2 to 3 min
  Whole brain peak to 60 min ratio: 3.2
[6]; whole brain
  Peak uptake of the whole brain, standardized uptake value (SUV): 2.5
Brain PET imaging study
  Time of peak uptake of the whole brain: 2 to 3 min
  Whole brain peak to 60 min ratio: 3.2
Brain PET imaging study; whole brain
  Peak uptake of the whole brain, standardized uptake value (SUV): 2.3
[7]
  Parent (%): 57%
